How the values were obtained:
[1] = molecular target: T1, Corticotropin-releasing factor receptor 1 (Homo sapiens, UniProt P34998); experiment: Inhibition of [125I][Tyr0]-sauvagine binding to human Corticotropin releasing factor receptor 1 expressed in mouse fibroblast Ltk- cells; assay type: cell-based
T1 sequence (P34998 whole entry): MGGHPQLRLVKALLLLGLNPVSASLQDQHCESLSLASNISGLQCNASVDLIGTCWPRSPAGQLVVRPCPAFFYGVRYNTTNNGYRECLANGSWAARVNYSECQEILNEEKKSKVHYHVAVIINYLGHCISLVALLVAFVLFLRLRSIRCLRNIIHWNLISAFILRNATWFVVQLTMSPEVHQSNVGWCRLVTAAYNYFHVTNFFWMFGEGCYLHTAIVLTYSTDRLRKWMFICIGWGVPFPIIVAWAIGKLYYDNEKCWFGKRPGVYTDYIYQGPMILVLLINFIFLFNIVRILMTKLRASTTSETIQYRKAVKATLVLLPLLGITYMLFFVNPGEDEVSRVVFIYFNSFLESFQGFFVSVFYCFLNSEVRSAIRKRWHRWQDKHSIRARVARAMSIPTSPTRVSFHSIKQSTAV

[2] = molecular target: Corticotropin releasing factor receptor (Rattus norvegicus, UniProt P47866+P35353); experiment: Inhibition of corticotropin releasing factor stimulated cAMP production in rat pituitary assay; assay type: functional, tissue-based, Pituitary gland
[3] = molecular target: T2, Corticotropin-releasing factor receptor 2 (Homo sapiens, UniProt Q13324); experiment: Binding affinity for human Corticotropin releasing factor receptor 2
T2 sequence (Q13324 whole entry): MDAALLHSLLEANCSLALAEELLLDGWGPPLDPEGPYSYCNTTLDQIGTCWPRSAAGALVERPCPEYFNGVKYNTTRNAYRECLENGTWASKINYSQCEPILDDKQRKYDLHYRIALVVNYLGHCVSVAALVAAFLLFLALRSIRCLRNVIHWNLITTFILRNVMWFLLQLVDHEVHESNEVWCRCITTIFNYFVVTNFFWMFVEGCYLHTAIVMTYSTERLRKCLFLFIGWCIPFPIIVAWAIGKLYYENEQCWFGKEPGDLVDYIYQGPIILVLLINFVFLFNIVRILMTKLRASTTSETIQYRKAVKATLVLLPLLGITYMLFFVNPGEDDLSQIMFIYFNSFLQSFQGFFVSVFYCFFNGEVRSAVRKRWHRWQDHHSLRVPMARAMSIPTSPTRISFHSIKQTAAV

[4] = Peak plasma concentration upon oral administration of 2 mg/kg to rats; assay type: ADME, organism-based; parameters: dose 2 mg/kg, route oral; settings: rat
In short: (§1)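 Male Sprague-Dawley rats were dosed at 1 mg/kg iv via the tail vein and at 2 mg/kg by oral gavage, n = 3 per time point. The dosing solution was in purified water at 2 mL/kg. Terminal plasma was sampled at set times (composite design), acetonitrile-precipitated and analysed by LC-MS/MS (LLOQ 5 ng/mL). Parameters came from noncompartmental analysis.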

[5] = Area under concentration time curve upon oral administration of 2 mg/kg to rats; assay type: ADME, organism-based; parameters: dose 2 mg/kg, route oral; settings: rat, in vivo; in short: as §1
[6] = Bioavailability upon 2 mg/kg oral administration to rats; assay type: ADME, organism-based; settings: rat, in vivo; in short: as §1
[7] = Volume of distribution in rats upon intravenous administration of 1 mg/kg; assay type: ADME, organism-based; parameters: dose 1 mg/kg, route intravenous; settings: rat, in vivo, read-out: V; in short: as §1
[8] = Plasma half life in rats upon intravenous administration of 1 mg/kg; assay type: ADME, organism-based; parameters: dose 1 mg/kg, route intravenous; settings: rat; in short: as §1
[9] = Time to attain peak plasma concentration upon oral administration of 2 mg/kg to rats; assay type: ADME, organism-based; parameters: dose 2 mg/kg, route oral; settings: rat; in short: as §1
[10] = Clearance of compound in rats upon intravenous administration of 1 mg/kg; assay type: ADME, organism-based; parameters: dose 1 mg/kg, route intravenous; settings: rat, in vivo; in short: as §1
[11] = Ratio of compound concentration in brain to that of plasma of rats upon intravenous administration of 1 mg/kg; assay type: ADME, organism-based; parameters: dose 1 mg/kg, route intravenous; settings: rat
In short: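 Male Sprague-Dawley rats, 3 per time point, received 1 mg/kg iv by tail vein at 2 mL/kg in filtered purified water. Terminal blood and brain were taken at set times for composite sampling. Plasma was acetonitrile-precipitated and half-brains were homogenized in 50:50 acetonitrile/water, then measured by LC-MS/MS (LLOQ 5 ng/mL plasma, 0.5 ng/g brain). Ratio = brain AUC / plasma AUC, noncompartmental.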

A Ki [1] of 0.028 µM was found for `CCCN(c1nc(-c2ccc(Cl)cc2OC)n(C)n1)C(C1CC1)C1CC1` in this work.

An IC50 [2] of 0.09 µM, a Ki [1] of 0.0092 µM and a Ki [3] greater than 10 µM were found for `CCCN(c1nc(-c2ccc(Cl)cc2Cl)n(C)n1)C(C1CC1)C1CC1` in this work.

A Ki [1] of 0.061 µM was found for `CCCC(c1ccccc1)N(CCC)c1nc(-c2ccc(OC)cc2C)n(C)n1` (configuration not stated) in this work.

A Ki [1] of 0.15 µM was found for `CCC(c1ccccc1)N(CC)c1nc(-c2ccc(Cl)cc2OC)n(C)n1` (configuration not stated) in this work.

A Ki [1] of 0.44 µM was found for `CCCCC(CC)N(CC1CC1)c1nc(-c2ccc(Cl)cc2OC)n(C)n1` (configuration not stated) in this work.

A Ki [1] of 0.28 µM was found for `CCCCC(CC)N(CCOC)c1nc(-c2ccc(Cl)cc2OC)n(C)n1` (configuration not stated) in this work.

A Ki [1] of 0.91 µM was found for `CCCN(c1nc(-c2ccc(Cl)cc2OC)n(C)n1)C(C(C)C)C(C)C` in this work.

A Ki [1] of 0.012 µM was found for `CCCN(c1nc(-c2ccc(Cl)cc2OC)n(C)n1)C(CC)c1ccc(C(F)(F)F)cc1` (configuration not stated) in this work.

A Ki [1] of 0.024 µM was found for `CCCCC(c1ccc(F)cc1)N(CCC)c1nc(-c2ccc(OC)cc2OC)n(C)n1` (configuration not stated) in this work.

A Ki [1] of 0.12 µM was found for `CCCC(c1ccccc1)N(CCC)c1nc(-c2ccc(OC)cc2OC)n(C)n1` (configuration not stated) in this work.

A Ki [1] greater than 10 µM was found for `CCCN(CCC)c1nc(-c2ccc(Cl)cc2OC)n(C)n1` in this work.

A Ki [1] of 0.084 µM was found for `CCCC(c1ccccc1)N(CCC)c1nc(-c2cc(OC)c(OC)cc2Cl)n(C)n1` (configuration not stated) in this work.

A Ki [1] of 0.428 µM was found for `CCCN(c1nc(-c2ccc(Cl)cc2OC)n(C)n1)[C@H](CC)c1ccc(C(F)(F)F)cc1` in this work.

A Ki [1] of 0.046 µM was found for `CCCC[C@H](c1ccc(F)cc1)N(CCC)c1nc(-c2ccc(Cl)cc2OC)n(C)n1` in this work.

A Ki [1] of 0.38 µM was found for `CCC[C@H](c1ccccc1)N(CCC)c1nc(-c2ccc(OC)cc2C)n(C)n1` in this work.

An IC50 [2] of 0.092 µM and a Ki [1] of 0.0057 µM were found for `CCCC[C@@H](c1ccccc1)N(CCC)c1nc(-c2ccc(OC)cc2C)n(C)n1.Cl` in this work.

An IC50 [2] of 0.12 µM and a Ki [1] of 0.0052 µM were found for `CCCN(c1nc(-c2ccc(Cl)cc2OC)n(C)n1)[C@@H](CC)c1ccc(C(F)(F)F)cc1.Cl` in this work.

An IC50 [2] of 0.12 µM and a Ki [1] of 0.009 µM were found for `CCC[C@@H](c1ccccc1)N(CCC)c1nc(-c2ccc(OC)cc2C)n(C)n1.Cl` in this work.

An IC50 [2] of 0.049 µM and a Ki [1] of 0.0027 µM were found for `CCCC[C@@H](c1ccc(F)cc1)N(CCC)c1nc(-c2ccc(Cl)cc2OC)n(C)n1.Cl` in this work.

A Ki [1] of 0.35 µM was found for `CCCC[C@H](c1ccccc1)N(CCC)c1nc(-c2ccc(OC)cc2C)n(C)n1` in this work.

An IC50 [2] of 0.056 µM and a Ki [1] of 0.004 µM were found for `CCCC[C@@H](c1ccccc1)N(CCC)c1nc(-c2ccc(Cl)cc2OC)n(C)n1.Cl` in this work.

An IC50 [2] of 0.27 µM was found for `CCCN(c1nc(-c2ccc(OC)cc2C)n(C)n1)[C@@H](CC)c1ccc(C(F)(F)F)cc1.Cl` in this work.

An IC50 [2] of 0.091 µM and a Ki [1] of 0.0063 µM were found for `CCC[C@@H](c1ccccc1)N(CCC)c1nc(-c2ccc(Cl)cc2OC)n(C)n1.Cl` in this work.

An IC50 [2] of 0.24 µM and a Ki [1] of 0.022 µM were found for `CCC[C@@H](c1ccccc1)N(CCC)c1nc(-c2ccc(OC)cc2OC)n(C)n1.Cl` in this work.

An IC50 [2] of 0.24 µM and a Ki [1] of 0.0163 µM were found for `CCC[C@@H](c1ccccc1)N(CCC)c1nc(-c2cc(OC)c(OC)cc2Cl)n(C)n1.Cl` in this work.

A Ki [1] greater than 10 µM was found for `CCCN(c1nc(-c2ccc(Cl)cc2Cl)nn1C)C(C1CC1)C1CC1` in this work.

A Ki [1] of 0.014 µM was found for `CCCC(c1ccccc1)N(CCC)c1nc(-c2ccc(Cl)cc2OC)n(C)n1` (configuration not stated) in this work.

A Cmax [4] of 0.29 µg/mL, an AUC [5] of 1.01 µg·h/mL and a bioavailability [6] of 84% were found for `CCCCC(c1ccc(F)cc1)N(CCC)c1nc(-c2ccc(Cl)cc2OC)n(C)n1` (configuration not stated) in this work. It also gave a Vd [7] of 7.8 L/kg, a half-life [8] of 3.3 h and a Tmax [9] of 0.5 h. It also gave a clearance [10] of 1.66 L/h/kg, a Ki [1] of 0.0073 µM and a Ratio [11] of 20%.

A Ki [1] of 0.046 µM was found for `CCCCC(CC)N(CCC)c1nc(-c2ccc(Cl)cc2OC)n(C)n1` (configuration not stated) in this work.

A Ki [1] of 0.69 µM was found for `CCCN(c1nc(-c2ccc(Cl)cc2OC)n(C)n1)C(C)CC` (configuration not stated) in this work.

A Ki [1] of 0.0069 µM was found for `CCCCC(c1ccccc1)N(CCC)c1nc(-c2ccc(OC)cc2C)n(C)n1` (configuration not stated) in this work.

A Ki [1] of 3.4 µM was found for `CCCN(CCC)c1nc(-c2ccc(Cl)cc2Cl)n(C)n1` in this work.

A Ki [1] of 0.026 µM was found for `CCCN(c1nc(-c2ccc(Cl)cc2OC)n(C)n1)C(CC)c1ccccc1` (configuration not stated) in this work.

A Ki [1] of 0.002 µM was found for `CCCN(CC1CC1)c1nc(C)nc(Nc2c(Cl)cc(Cl)cc2Cl)c1Cl` in this work.

From ChEMBL document CHEMBL1142705, “Rational design, synthesis, and structure-activity relationships of aryltriazoles as novel corticotropin-releasing factor-1 receptor antagonists” (J Med Chem, 2005)
